Source: PubChem
GASC1 inh: KDM4C (human) demethylase inhibition; AID 720574; 96,000 tested, 0.15% active; inhibition, % at 12.5 µM; GST-KDM4C 2-372, H3K9me3 peptide, LANCE TR-FRET; Q9H3R0;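 active = mean replicate inhibition above about 25%, with at least 55% of replicates also reaching it, limit read from the data, passing the limit was not always enough; inconclusive = only one of those two conditions met; inactive = neither condition met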
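System: N-terminal GST-fused human GASC-1 (KDM4C) fragment, residues 2-372 / Amount: 10 nM GST-KDM4C in enzyme reaction / Also added: H3K9me3 peptide with Fe(II)/2OG / Times: 30 min demethylation and 1 h detection at room temperature / Signal: LANCE TR-FRET / Read-out basis: Fall in 671/618 emission ratio as inhibition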
IDH1 mut inh: IDH1 R132H (human) inhibition. IDH1 R132H reductase, diaphorase/resazurin fluorescence, 60 min. inhibition, % at 10 µM. AID 624101. 70,000 tested, 0.18% active. O75874; in the data active = inhibition above about 34%; inconclusive = no clear call, values can overlap the other calls; inactive = below about 11%;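 also: 0% = DMSO and 100% = no enzyme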
Target sequence (O75874 whole entry R132H): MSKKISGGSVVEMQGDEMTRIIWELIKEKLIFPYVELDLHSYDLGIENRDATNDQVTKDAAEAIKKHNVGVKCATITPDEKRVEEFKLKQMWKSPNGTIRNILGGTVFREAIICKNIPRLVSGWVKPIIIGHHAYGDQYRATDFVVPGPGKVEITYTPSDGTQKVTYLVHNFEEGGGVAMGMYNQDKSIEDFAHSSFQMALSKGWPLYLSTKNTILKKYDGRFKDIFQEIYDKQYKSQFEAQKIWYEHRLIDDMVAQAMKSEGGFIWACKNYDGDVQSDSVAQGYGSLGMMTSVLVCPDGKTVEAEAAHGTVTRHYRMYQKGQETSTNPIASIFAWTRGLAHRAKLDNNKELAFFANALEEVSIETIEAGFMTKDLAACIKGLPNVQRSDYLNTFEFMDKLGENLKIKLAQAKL
T cruzi growth-1: blocks T. cruzi growth in NIH3T3 culture; 77,000 tested, 5.9% active; inhibition, % at 8.34 µM; AID 624255; T. cruzi beta-gal in NIH3T3, GalScreen luminescence, 90 h;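 active = mean inhibition above about 93%, with at least 55% of replicates each passing it, limit read from the data, passing the limit was not always enough; inconclusive = only one of those two conditions holds; inactive = neither condition holds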
T cruzi growth-2: inhibitors of T. cruzi proliferation | 5,600 tested, 72% active | inhibition, % at 8.35 µM | T. cruzi beta-gal in NIH3T3, GalScreen luminescence, 90 h | shares compounds with T cruzi growth-1;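 active = mean replicate inhibition above about 95% and at least 55% of replicates individually reaching it, limit read from the data; inconclusive = only one of the two criteria is met; inactive = neither criterion is met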
T cruzi growth-3: blocks T. cruzi growth in NIH3T3 host cells | shares compounds with T cruzi growth-1 | AID 651740 | T. cruzi beta-gal in NIH3T3, GalScreen luminescence, 90 h | inhibition, % at 2.09 µM | 5,600 tested, 21% active;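 active = mean inhibition above about 95%, with at least 55% of replicates also reaching it, limit read from the data; inconclusive = meets just one of the two conditions; inactive = meets neither condition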;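 also: plate controls were neutral control median for no effect and positive control median for full effect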
3T3 cytotox: kills mouse NIH/3T3 fibroblasts | NIH/3T3 viability, CellTiter-Glo ATP luminescence, 90 h | cytotoxicity (signal decrease), % at 8.35 µM | shares compounds with T cruzi growth-1 | 5,600 tested, 14% active;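 active = mean signal decrease across replicates above about 35% based on untreated-well scatter, with enough replicates individually passing, limit read from the data; inconclusive = no rule stated though some were filed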;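 also: 0% = median of neutral control wells and 100% = median of positive control wells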
NIH3T3 tox 2: cytotoxicity in mouse NIH/3T3 fibroblasts; shares compounds with T cruzi growth-1; NIH/3T3 viability, CellTiter-Glo ATP luminescence, 90 h; inhibition, % at 24.9 µM; 5,600 tested, 56% active; AID 651744;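 active = mean loss of cell viability signal at or above a set limit, and enough replicates individually reaching it; inconclusive = meets only the mean limit or only the replicate share; inactive = meets neither condition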;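 also: 0% = median of neutral control wells and 100% = median of positive control wells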
Numbers without * were called inactive; ? = inconclusive; . = no result given; + = active, no number. The entries come from a sample that favours hits as a whole.

SMILES	GASC1 inh	IDH1 mut inh	T cruzi growth-1	T cruzi growth-2	T cruzi growth-3	3T3 cytotox	NIH3T3 tox 2
CC(C)NC(=O)Nc1cccc2c1O[C@H](CN(C)Cc1ccc(Oc3ccccc3)cc1)[C@@H](C)CN([C@@H](C)CO)C2=O	-1	1	?	100*	83	-15	104*
COc1ccc(C#Cc2ccc3c(c2)[C@@H]2[C@@H](CCN2C(=O)c2cccc(F)c2)[C@@H](CO)N3)cc1	-1	.	102*	108*	84	-2	26*
CCc1ccc(NC(=O)Cn2cnc3ccccc3c2=O)cc1	.	0	.	.	.	.	.
CCn1c(SCC(=O)Nc2ccccc2C(F)(F)F)nnc1-c1cccc(C)c1	.	0	.	.	.	.	.
C=C[C@]1(C)C=C2CCC3C(C)(CCC[C@@]3(C)C(=O)O)C2CC1 (stereo partly specified)	.	0	.	.	.	.	.
O=C(CSc1nnnn1-c1ccccc1)Nc1ccc(F)c(Cl)c1	.	0	.	.	.	.	.
C[C@@H]1CN([C@@H](C)CO)C(=O)c2cc(NS(=O)(=O)c3cccs3)ccc2O[C@@H](C)CCCCO[C@H]1CN(C)C(=O)Nc1cccc2ccccc12	0	.	63	.	.	.	.
COc1ccc(NC(=O)N2CCCCN3[C@H](C2)[C@H](c2ccc(C#Cc4ccccn4)cc2)[C@@H]3CO)cc1	0	.	84	.	.	.	.
O=C(CNS(=O)(=O)c1ccccc1)Nc1cc(Cl)cc(Cl)c1	.	0	.	.	.	.	.
COc1ccc(-c2noc(CN(C(=O)c3ccc(C)c([N+](=O)[O-])c3)C(C)C)n2)cc1	.	0	.	.	.	.	.
Cc1noc(C)c1NC(=O)Nc1ccc2c(c1)C(=O)N([C@@H](C)CO)C[C@H](C)[C@@H](CN(C)C(=O)Cc1ccccc1)OCCCC[C@@H](C)O2	-1	.	45	.	.	.	.
C[C@H]1CCCCO[C@H](CN(C)Cc2ccc(C(F)(F)F)cc2)[C@@H](C)CN([C@@H](C)CO)C(=O)c2cc(NC(=O)Nc3ccc(C(F)(F)F)cc3)ccc2O1	13	-1	81	.	.	.	.
Cc1ccc(C(=O)CC(C(=O)c2ccc(C(F)(F)F)cc2)c2cccs2)cc1 (stereo unspecified)	.	-2	.	.	.	.	.
Cc1cccc(Oc2coc3cc(OCC(=O)Nc4ccccc4C(F)(F)F)ccc3c2=O)c1	.	0	.	.	.	.	.
COc1ccc(C#Cc2ccc([C@@H]3[C@@H](CO)N4CCCCN(C(=O)Nc5ccccc5F)C[C@H]34)cc2)cc1	-2	.	103	.	.	.	.
C[C@H]1CN([C@@H](C)CO)S(=O)(=O)c2ccc(C#Cc3ccc(F)cc3)cc2O[C@H]1CN(C)C(=O)c1ccccn1	1	.	?	108*	33	34	13
O=C(Nc1cccc(F)c1)N[C@@H]1CC[C@@H](CCNS(=O)(=O)c2cccc(Cl)c2)O[C@@H]1CO	-2	0	121*	56	-9	-27	-5
N#C[C@H]1[C@H](c2ccc(C#CC3CCCC3)cc2)[C@H](CO)N1C(=O)Cc1ccccn1	0	.	.	.	.	.	.
Cn1c(SCC(=O)c2ccc(Br)cc2)nnc1-c1cc2ccccc2o1	.	0	.	.	.	.	.
O=C(C1CC1)N1CC[C@@H]2[C@H]1c1cc(-c3cccc(F)c3)ccc1N[C@@H]2CO	4	.	115*	105*	103*	4	28*
C[C@H](CO)N1C[C@H](C)[C@H](CN(C)Cc2ccc3c(c2)OCO3)Oc2ccc(NC(=O)Nc3ccc(C(F)(F)F)cc3)cc2CC1=O	-1	-4	97*	109*	104*	19	84*
N#C[C@H]1[C@H](c2ccc(C#Cc3ccc(F)cc3)cc2)[C@H](CO)N1C(=O)Nc1ccc(F)cc1	-2	.	95	.	.	.	.
CCOc1ccc(NC(=O)c2c(NC(=O)c3ccco3)sc3c2CCCCC3)cc1	.	0	.	.	.	.	.
CN1[C@@H]2c3ccc(-c4ccc(F)cc4)c(=O)n3C[C@@H]2[C@@H](CO)[C@@H]1C(=O)Nc1ccccc1	1	.	+	-21	-34	-27	-5
Cn1cnc(CCNC(=O)C[C@@H]2CC[C@H]3[C@@H](COC[C@@H](O)CN3C(=O)C3CC3)O2)c1	-2	.	104*	102*	-25	-23	-23
SMILES	GASC1 inh	IDH1 mut inh	T cruzi growth-1	T cruzi growth-2	T cruzi growth-3	3T3 cytotox	NIH3T3 tox 2
O=C(c1cccc(F)c1)N1CCCCN2[C@H](C1)[C@@H](c1ccc(-c3ccc(F)cc3)cc1)[C@@H]2CO	.	.	93	.	.	.	.
C[C@H]1CN([C@@H](C)CO)C(=O)Cc2cc(NS(=O)(=O)c3ccc(F)cc3)ccc2O[C@H]1CN(C)CC1CCCCC1	-2	0	67	.	.	.	.
OC[C@H]1[C@H](c2ccc(-c3ccccc3)cc2)[C@@H]2CN(Cc3cncnc3)CCCCN12	-1	.	107*	103*	94	23	34*
O=C(COc1ccccc1)Nc1scc2c1c(=O)oc1ccccc12	.	0	.	.	.	.	.
COCC(=O)N1C[C@@H](C)[C@H](OC)CN(C)C(=O)c2ccc(NC(=O)Nc3ccccc3)cc2OC[C@@H]1C	1	.	.	.	.	.	.
COc1cccc(C(=O)Nc2ccc3c(c2)C(=O)N(C)C[C@H](OC)[C@@H](C)CN(CCc2ccccc2)[C@H](C)CO3)c1	0	0	84	.	.	.	.
COc1cccc(S(=O)(=O)N2CCCCN3[C@H](CO)[C@@H](c4ccc(C#CC(C)C)cc4)[C@H]3C2)c1	0	.	82	.	.	.	.
COc1cccc(NC(=O)N(C)C[C@H]2Oc3cc(/C=C/c4ccccc4)ccc3S(=O)(=O)N([C@H](C)CO)C[C@H]2C)c1	1	-4	.	.	.	.	.
C[C@@H]1CN([C@@H](C)CO)S(=O)(=O)c2ccc(-c3ccncc3)cc2O[C@H]1CN(C)Cc1ccccc1	-1	.	?	92	99*	76*	96*
C/C=C/c1ccc([C@@H]2[C@@H](CO)N(C(=O)CC)[C@H]2CNC(=O)CC2CC2)cc1	-1	.	20	.	.	.	.
CC(C)NC[C@H]1[C@H](c2ccc(C3=CCCCC3)cc2)[C@@H](CO)N1C(=O)NC(C)C	-3	.	98*	104*	48	33	104*
C[C@H](CO)N1C[C@H](C)[C@@H](CN(C)S(=O)(=O)c2ccccc2F)Oc2ncc(C#Cc3ccncc3)cc2C1=O	0	.	28	.	.	.	.
O=C(Nc1cccc(F)c1)N1CCCCN2[C@H](C1)[C@H](c1ccc(-c3ccncc3)cc1)[C@@H]2CO	-1	.	76	.	.	.	.
CCc1cnc(N2[C@H](C#N)[C@H](c3ccc(C#Cc4ccccc4F)cc3)[C@@H]2CO)s1	-3	.	97*	101*	112*	-27	-11
COc1ccccc1NC(=O)N1CCCCN2[C@H](C1)[C@H](c1ccc(C#Cc3ccccc3)cc1)[C@@H]2CO	0	.	114*	104*	80	27	30*
CCc1cnc(N2[C@H](C#N)[C@H](c3ccccc3)[C@@H]2CO)s1	-1	.	-6	.	.	.	.
